The source of these data is the EternaBench riboswitch data.

The test system of this data set is MS2 coat protein. Briefly: apparent Kd, MS2 coat protein; higher = weaker binding; RNA-MaP array; FMN 200 µM where present. The essentials:
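Stalled E. coli RNA polymerase transcribed each design on Illumina sequencing-chip clusters. The clusters were titrated with SNAP-549-labelled MS2 coat protein, starting at 0.7 or 1.5 nM and doubling up to 3 µM, first without ligand and then with constant ligand, in 100 mM Tris-HCl pH 7.5, 80 mM KCl, 4 mM MgCl2, BSA, DTT, yeast tRNA and Tween-20. Green signal was normalised to red-channel RNA signal and to the control-cluster median Fmax. The apparent Kd is the median of filtered binding-curve fits made for each cluster.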

Where [1] appears, read: designed as: ON switch for flavin mononucleotide, no ligand.
Where [2] appears, read: ligand present: flavin mononucleotide, designed as: ON switch for flavin mononucleotide.
[3] abbreviates: designed as: OFF switch for flavin mononucleotide, no ligand.
Setting [4] is: ligand present: flavin mononucleotide, designed as: OFF switch for flavin mononucleotide.

Broadly, the apparent Kd is the concentration giving half-maximal binding under the conditions of the assay.

As for “GAGAUUUUGUAAGGAUAUACUCUGUGAUGAAGAGUAGAAGGUACUUACAUGAGGAUCACCCAUGUUUAACGAGAUACUAAUCGU”, the “apparent Kd” value was found to be 57 nM under setting [1] and 23.3 nM under setting [2].
Turning to “ACCUUACAUGAGGAUCACCCAUGUUAGGAUAUCUCGCUUGCGCAAUCACAACGCAAGCAGAGAAGGGACGCGGG”, the “apparent Kd” value is 29.1 nM under setting [3] and 33.4 nM under setting [4].
The matching figures for “AACAUGGCAGAGGAUAUAGGACGCUGGCAUAAACUAGAAGGCUGCACAUGAGGAUCACCCAUGUGUUCCUAAAC”: 21.7 nM and 39.4 nM.
The like results for “GGAUAGGACAGAGGAUAUACGUGCUAGAGAUACUAGCAUAAUUUCCUCACAUGAGGAUCACCCAUGUAGAAGGCUGUCCUAUCG” were, in that order, 6.78 nM and 46.7 nM.
For the sequence “GGUGCGUAUGUUAGGAUAUGCUGGUCCUUGGAUCGGCAGAAGGUACAUGAGGAUCACCCAUGUGGUGUCGUUCC”, the “apparent Kd” value reads like this: under setting [3], 64.8 nM; under setting [4], 72.4 nM.
The matching figures for “AAAUAGGAAGGAUAUACGGCGGGAUACUGGUUCCACGUGUUACAUGAGGAUCACCCAUGUAGAAGGUCUGGUUA”: 24.7 nM and 55.4 nM.
For the sequence “GGUACCAACACAGGAUAUGCUAUCCUUUGGGUAGCAGAAGGGUGAAACAUGAGGAUCACCCAUGUGGUGCCACCCGGUGACGGG”, the “apparent Kd” value under setting [1] is 1180 nM and the “apparent Kd” value under setting [2] came out at 89.2 nM.
Turning to “UAGGACUACGUAGGAUAUGUAGUAUAUUACUACAUGAGGAUCACCCAUGUAAGCAUGUUAUUAGGACAGAAGGACGUGGUAAAU”, the “apparent Kd” value amounted to 43.6 nM under setting [1] and 13.7 nM under setting [2].
Regarding “GGAUGUCAAAGACAUCCAUAACGAACAUGAGGAUCACCCAUGUAGGAUAUGCUACUCAAAGAGUAGCAGAAGGACAUGUGUCUU”, the “apparent Kd” value was 30.3 nM under setting [3] and 150 nM under setting [4].
For the sequence “AGCAAGUUUACAUGAGGAUCACCCAUGUUUUUUAGGGUUAUCAGAAGGUACAUUUUGAGAUAGAGUAAGGAUAUGAUAUAUGCG”, the “apparent Kd” value by setting is: under setting [1], 169 nM; under setting [2], 55 nM.
For “AACUUACAUGAGGAUCACCCAUGUGAGGAUAUAUAAAUAUAUAUGUUAUUGUAUGUUUGUAGAAGGCGCGUGAU”, the “apparent Kd” value runs as follows: under setting [3], 52.2 nM; under setting [4], 51.2 nM.
The matching figures for “GUUUUCGCAGGAUAUUAGAGUUUUUACAUGAGGAUCACCCAUGUUAAUUGGGUUAAUGUCUAAGAAGGGCGAUGUA”: 67.6 nM and 101 nM.
The matching figures for “GGAUAGGACAGAGGAUAUACGUGCUAGAGAUACUUGCAAAAUUUCCUCACAUGAGGAUCACCCAUGUAGAAGGCUGUCCUAUCG”: 56 nM and 489 nM.
As for “AGUGUCAUCGAGAAGGCCUCAACAUGAGGAUCACCCAUGUUGCAAAAUGGGAGGAUAUCGCGAAAACAGCUACGUUUCGUAGCA”, the “apparent Kd” value under setting [1] is 40.8 nM and the “apparent Kd” value under setting [2] was 8.79 nM.
Take “UAGAAGUCAGGAUAUGCAUGGCGGGACUUGCGUCGUGGCGUGCAGAAGGGACAUGAGGAUCACCCAUGUGGAGA”: the “apparent Kd” value by setting is: under setting [3], 117 nM; under setting [4], 369 nM.
The matching figures for “AAACUCAGAGGAUAUACAUAACACAGACUCUUCAUGCGUUCACAUGAGGAUCACCCAUGUAGAAGGCUGACAAC”: 23.2 nM and 85.1 nM.
The like results for “GUGUAGUCAGGAUAUACAUAGGAAGAGAAGAGAAGAUAAGCACAUGAGGAUCACCCAUGUAGAAGGGACAGUGU” were, in that order, 65.1 nM and 70.7 nM.
Consider “AGUUAAUAUCGAGGAUAUAAGUCUAGGACAUGAGGAUCACCCAUGUAUGUCUUAGAAGGCGAUAUUAACAGCAUGUUACAUGCA”, for which the “apparent Kd” value runs as follows: under setting [1], 28.3 nM; under setting [2], 6.89 nM.
Consider “UUUAUGUCAGGAUAUACAUGAGGAUCACCCAUGUAUAUCUAAAAAUAUACAUGGGAAUGUAGAAGGGACCUCCU”, for which the “apparent Kd” value came to 53 nM under setting [3] and 46.3 nM under setting [4].
On to “AGUGUCAUCGAGAAGGCCUCGACAUGAGGAUCACCCAUGUUGUAACAUGGGAGGAUAUCGAUGAUACAGCUACGUUUCGUAGCA”, for which the “apparent Kd” value worked out at 767 nM under setting [1] and 394 nM under setting [2].
As for “UGGUACAUCGGAGGAUAUCAUGUAGACACAUGAGGAUCACCCAUGUCGAUGGAGACAUCGGAGAUUGAGAAGGCCGAUGUACCU”, the “apparent Kd” value runs as follows: under setting [1], 503 nM; under setting [2], 23.3 nM.
The matching figures for “UGUUGUAUUACAGGAUAUCUAUGAUUUUUAUUAAGAGAAGGGUAUUCACAUGAGGAUCACCCAUGUAUAUACGAGGAAGUUGUG”: 35.2 nM and 36 nM.
Consider “ACUUCUAAGCAGAAGGCAGUCAUAGUAUUCGUCAUGUAGACAUGAGGAUCACCCAUGUAUAGUACUGAGGAUAUGCUUGGAUAG”, for which the “apparent Kd” value runs as follows: under setting [3], 24 nM; under setting [4], 24.4 nM.
The matching figures for “ACUAUACGAGGAUAUACUGACGGGCCUCAGGCAUACAUCAAACAUGAGGAUCACCCAUGUAGAAGGCGUAUACU”: 79.4 nM and 29.2 nM.
Regarding “UUUGUUGUUGUGAGGAUAUCGUUGUUAUUUUGAAACGAGAAGGCACAUGAGGAUCACCCAUGUUUGUUGUUGGU”, the “apparent Kd” value stood at 52.1 nM under setting [3] and 195 nM under setting [4].
The matching figures for “UGCUGUGUCAGAGGAUAUACGUCAAUAAUCCAUUGCAAAUAGCGAUGGACAUGAGGAUCACCCAUGUAGAAGGCUGUCACAGCA”: 58.3 nM and 242 nM.
In the case of “GACCUGAGUAAUAAUGUAGAAAUACAUGAGGAUCACCCAUGUAAGGAUAUGCAGUGGAAUACACUGCAGAAGGUACAUCUCAGG”, the “apparent Kd” value runs as follows: under setting [3], 16.6 nM; under setting [4], 29.6 nM.
The matching figures for “CUGCCUUAUGUAGGAUAUGCAUAGCGUUGCUAUGCAGAAGGACAUGAGGAUCACCCAUGUAUGUAAUCAAUACAUAUCUGGCAG”: 19.8 nM and 122 nM.
The matching figures for “CUUUUGGGAGGAUAUUAGUAGUAAAUAAAUAAAAUUACUACUGAGAAGGCACAUGAGGAUCACCCAUGUUCCUC”: 17.9 nM and 26.1 nM.
For the sequence “GCCAAUAAGAUUGGCACCGGCGCGCAGGAUAUGCUGGCCUACAUGAGGAUCACCCAUGUCUAAAUGCAGAAGGGUGAGCUGAGC”, the “apparent Kd” value under setting [1] amounted to 444 nM and the “apparent Kd” value under setting [2] is 82.4 nM.
As for “GCUGCAUAGUCAGGAUAUGCAACAUAAUAUACAAAAUAGUAUAUUAUGACAUGAGGAUCACCCAUGUAGAAGGGACUGUGCAGU”, the “apparent Kd” value under setting [3] turned out to be 19.3 nM and the “apparent Kd” value under setting [4] was determined as 19.9 nM.
With “GUAGCUAUUAAAGGAUAUUCAUACCGGAGACGGACAUGAGGAUCACCCAUGUGGCGAAAGCCUUGGGAGAAGGUUAUUAGCUAC”, the “apparent Kd” value reads like this: under setting [1], 452 nM; under setting [2], 17.7 nM.
As for “AAUAUGAGCUGGUAAAUAAAACCGACAUGAGGAUCACCCAUGUAGGAUAUCAGCACGAUAAGUGCUGAGAAGGACAUCCAGCUC”, the “apparent Kd” value was found to be 14.4 nM under setting [3] and 16.7 nM under setting [4].
The like results for “AAAAAGGCAGGAUAUACGAGUCAAAGAAAAGACAAAAGGAGACAUGAGGAUCACCCAUGUAGAAGGGCCAAAAA” were, in that order, 26.7 nM and 87.7 nM.
The matching figures for “UUUGUCUGUGUGAGGAUAUACUUUUUUUGGUUUUUGUAGAAGGCACAUGAGGAUCACCCAUGUAUUUUGUUGUG”: 37.7 nM and 50.2 nM.
The matching figures for “CUUAGACAUGAGGAUCACCCAUGUCAGGAUAUCGUCUACCUGUGGAAACACAGGUAGACGAGAAGGGAUGUGUU”: 51.6 nM and 41.4 nM.
